Data reported in BindingDB's records for PubMed 32809817 (Griffith University, 2020).

Target: T1, Galectin-8 (Homo sapiens, UniProt O00214)
T1 sequence (O00214 whole entry): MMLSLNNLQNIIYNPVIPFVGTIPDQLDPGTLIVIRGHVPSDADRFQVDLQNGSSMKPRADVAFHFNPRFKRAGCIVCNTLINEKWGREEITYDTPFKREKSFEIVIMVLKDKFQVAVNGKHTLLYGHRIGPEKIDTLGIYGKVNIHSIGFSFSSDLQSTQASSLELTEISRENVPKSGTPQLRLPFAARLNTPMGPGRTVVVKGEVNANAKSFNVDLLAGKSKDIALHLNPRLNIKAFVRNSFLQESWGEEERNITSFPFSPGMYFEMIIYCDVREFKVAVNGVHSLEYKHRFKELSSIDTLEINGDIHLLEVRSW
Test: Binding affinity to N-terminal domain of human galectin-8 (8-154 residues) by ITC assay
How it was run: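 Untagged galectin-8N (residues 8-154) was expressed in bacteria (IPTG induction 4 h, room temperature) and purified on lactosyl-Sepharose at 4 °C. Protein and ligand were in 20 mM Tris pH 7.5, 100 mM NaCl, 4 mM BME, 5% DMSO and degassed. Ligand (0.5 or 1 mM) was titrated into 100 µM protein over 20-25 × 2.5 µl injections, 150 s apart, at 298 K. Blank-corrected data were fitted to an independent-site model for Kd.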

Kd: 37.9 µM
SMILES: OC[C@H]1O[C@@H](O[C@H]2[C@H](O)[C@@H](O)[C@H](O)O[C@@H]2CO)[C@H](O)[C@@H](O)[C@H]1O [Lactose, anhydrous]
